Assay outcomes (PubChem)
Hits are enriched below; roughly 4.1% of the tested compounds scored in any of these assays.
Tb MetRS inh: T. brucei MetRS inhibitors, primary screen, biochemical, luminescence | methionyl-tRNA synthetase (Trypanosoma brucei brucei) | purified T. brucei MetRS, ATP depletion, Kinase-Glo luminescence | inhibition, % at 11.9 µM | 360,000 compounds, 0.4% hits;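 active means inhibition above a per-plate cutoff of the control wells' mean inhibition plus 3 SD, cut at about 5.5% in these data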
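Material: parasite MetRS enzyme / Replication: singlicate, one well per compound / Signal: luminescence of leftover ATP / Schedule: 2 h aminoacylation at 25 °C after 15 min preincubation / Medium: HEPES-MgCl2-KCl buffer plus DTT, spermine, BSA, pyrophosphatase / Doses: 11.9 µM single point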
AHR act: AHR activators, primary screen, cell-based, luminescence, luciferase reporter, human; AHR-responsive luciferase reporter cells; activation, % at 5 µM; 320,000 compounds, 2.5% hits; AID 2796, 2010; in the data active means activation above about 47%
SMARCA2 activ: SMARCA2 (BRM) function activators, primary screen, cell-based, luminescence, high throughput; MG213 cells, MMTV-luciferase reporter, dexamethasone, overnight; activation, % at 9.1 µM; 370,000 compounds, 1% hits; in the data active means activation above about 7.8%
TAG inh: inhibitors of triacylglycerol accumulation, primary screen, cell-based, uHTS, fluorescence, H9c2 | H9c2 cells, Nile Red lipid (TAG) fluorescence; cells loaded with 200 µM oleic acid | inhibition, % at 12.5 µM | AID 651582, 2012 | 230,000 compounds, 0.66% hits;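 active means pattern-corrected inhibition of lipid staining of at least 50% with the nuclear-stain viability signal not falling by more than 50%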
Efflux pump mplx: inhibitors of Candida efflux pumps in yeast, primary screen, S. cerevisiae, Nile Red, multiplex; S. cerevisiae Candida pump triplex; inhibition, % at 10 µM; 330,000 compounds, 0.44% hits; AID 485275, 2010;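 active means plate passing quality check with inhibition over a set limit, or well fluorescence over plate mean plus 4 SD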;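 further: Nile Red retained in pooled yeast measured as flow cytometry median fluorescence; higher means more Nile Red kept so more efflux inhibition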
TAG conf: triacylglycerol accumulation inhibitors, retest, confirmation, cell-based, single concentration, Nile Red fluorescence, H9c2; inhibition, % at 12.5 µM; shares compounds with TAG inh; H9c2 lipid accumulation; cells loaded with 200 µM oleic acid; 990 compounds, 71% hits; AID 651629, 2012;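 active means mean inhibition across replicates of 40% or more; inactive means mean inhibition below 40%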
Of the large screens only hits and unclear results are named; the others gave an inactive call (follow-up assays come after a bar, where shown).

COc1ccc(CSc2nnc(SCC(=O)Nc3ccc4c(c3)OCO4)s2)cc1	none (no result: Tb MetRS inh, AHR act, TAG inh, Efflux pump mplx)
CCOc1ccccc1C1C2=C(COC2=O)Nc2cc3c(cc21)OCO3 (stereo not drawn)	TAG inh 52.7 | TAG conf 52.7
Cc1cc(NC(=O)CSc2nc3ccccc3c(=O)n2C2CCCC2)no1	TAG inh 90 | TAG conf 69
COc1ccc(CC(=O)Nc2ccc(-c3ccc4nnc(C)n4n3)cc2)cc1OC	TAG inh 58 | TAG conf 71
O=C1C(NC(=O)C(F)(F)Br)CCCCN1Cc1cccc(C(F)(F)F)c1 (stereo not drawn)	none (no result: Tb MetRS inh, AHR act, TAG inh, Efflux pump mplx)
O=C(Nc1ccc(Cl)cc1)c1csc([C@@H]2C[C@H](O)[C@@H](CO)O2)n1	TAG inh 54.2 (no result: AHR act, Efflux pump mplx) | TAG conf inactive
Cc1ccc(S(=O)(=O)N2CCC(=O)N(CCOC(=O)NCc3ccccc3)CC2)cc1	none (no result: Tb MetRS inh, TAG inh)
O=S(=O)(NCc1ccccc1)c1cc(Br)ccc1Br	none (no result: Tb MetRS inh, AHR act, TAG inh, Efflux pump mplx)
COc1cc(C)c2sc3ccccc3c(=O)c2c1NCCN(C)C	TAG inh 70 (no result: AHR act, Efflux pump mplx) | TAG conf 64
COc1ccc(S(=O)(=O)N2c3cc(Cl)ccc3Oc3nc4ccccc4nc32)cc1	TAG inh 52 | TAG conf inactive
COc1cc2c3c(cccc3c1)C(=O)N(CCN1CCCC1)C2=O	TAG inh 117 (no result: AHR act, Efflux pump mplx) | TAG conf 109
Cc1nc(SCc2nc3ccccc3[nH]2)c2oc3cc([N+](=O)[O-])ccc3c2n1	none
O=S1(=O)NC2c3ccccc3CC2O1 (stereo not drawn)	none (no result: TAG inh)
COc1ccc(-c2nc(-c3ccccc3)c(-c3cc([N+](=O)[O-])ccc3C)[nH]2)cc1OC	TAG inh 50 | TAG conf 58
COC(=O)c1cc(-c2cnc(OC)nc2OC)c(=O)n2c1CCC2	none (no result: Tb MetRS inh, AHR act, TAG inh, Efflux pump mplx)
O=[N+]([O-])c1cc(S(=O)(=O)Nc2cccc(Cl)c2)ccc1N/N=C/c1ccc(N2CCOCC2)cc1	TAG inh 80 | TAG conf 79
O=C(Nc1ccc(-c2csc(Nc3ccc(Cl)cc3)n2)cc1)c1cc([N+](=O)[O-])cc(C(F)(F)F)c1	TAG inh 51 | TAG conf 57
CC(C)C[C@@H]1COc2cc(Br)ccc2S(=O)(=O)N1Cc1cn(Cc2ccc(F)cc2)nn1	none (no result: Tb MetRS inh, AHR act, TAG inh, Efflux pump mplx)
Cc1ccc(NC(=O)c2cc3ccccc3o2)cc1S(=O)(=O)N(C)C	TAG inh 70.4 (no result: AHR act, Efflux pump mplx) | TAG conf inactive
COc1ccc2[nH]c3c(c2c1)CCN1C(=O)C(CC(=O)NCC24CC5CC(CC(C5)C2)C4)C[C@H](C(=O)N(C(C)C)C(C)C)[C@@]31C (stereo partly drawn)	TAG inh 51 (no result: AHR act) | TAG conf 59
CCOC(=O)c1cc(-c2ccccc2)sc1NC(=O)C(C)N1C(=O)NC(C)(c2ccc(Cl)cc2)C1=O (stereo not drawn)	TAG inh 76 | TAG conf 76
CCN(CC)CCNc1nc(-n2nc(C)cc2C)nc2sc3c(c12)CC(C)(C)OC3	TAG inh 55.3 | TAG conf 56.2
COc1cc2sc3cc(NCCCN4CCOCC4)ccc3c(=O)c2cc1OC	none
CCN(CC)C(=O)CC[C@H]1CC[C@]2(CCCN(S(=O)(=O)C3CCCCC3)C2)O1	none (no result: Tb MetRS inh, AHR act, TAG inh, Efflux pump mplx)
CCCCCc1cc(=O)oc2c(C(CCN(CC)CC)c3ccc(OC)cc3)c(OC)cc(OC)c12 (stereo not drawn)	TAG inh 72.9 | TAG conf 68.4
CCCCCc1cc(=O)oc2c(C(CCN3CCN(c4ccccc4)CC3)c3ccc4c(c3)OCO4)c(OC)cc(OC)c12 (stereo not drawn)	TAG inh 64.7 | TAG conf 74.0
O=C(Nc1cccc(-c2csc(Nc3ccc(Cl)cc3)n2)c1)c1cc([N+](=O)[O-])cc(C(F)(F)F)c1	AHR act 56, TAG inh 56 | TAG conf 50
CN(C)c1ccc(NC(=O)CSc2nc3ccccc3c(=O)n2C2CCCCC2)cc1	TAG inh 55 | TAG conf 49
CCCOc1ccc2[nH]c(C(=O)N/N=C/c3cc(OC)c(OC)c(OC)c3)cc2c1	none (no result: TAG inh)
